Here are results for three compounds from ChEMBL document CHEMBL1154838, “Stolonoxides E and F, cytotoxic metabolites from the marine ascidian Stolonica socialis” (2010).

Structures are written as SMILES.

Holding throughout (type): functional
Assay [1] deals with A549. The assay can be described thus: Cytotoxicity against human A549 cells after 72 hrs by SRB assay. As to conditions: A549, 72 h. In outline:
(§1)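 Cells kept in RPMI with 10% fetal calf serum, 2 mM L-glutamine, 100 U/mL penicillin/streptomycin, 37 °C, 5% CO2. Triplicate cultures exposed 72 h to 10 concentrations, 10 to 0.0026 µg/mL. Fixed in 1% glutaraldehyde 15 min, stained with 0.4% SRB 30 min at room temperature, extracted in 10 mM trizma base, absorbance read at 490 nm. GI50 from NCI algorithm, corrected for starting cell count. Doxorubicin positive control, DMSO vehicle.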
In general terms: In SRB staining, fixed cells bind dye roughly in proportion to their protein.

In assay [2] the test system is MDA-MB-231. The assay can be described thus: Cytotoxicity against human MDA-MB-231 cells after 72 hrs by SRB assay. As to conditions: MDA-MB-231, 72 h; for CC50: read-out: LC50 (the source's name). A digest of the protocol: as §1
In assay [3] the test system is HT-29. The assay can be described thus: Cytotoxicity against human HT-29 cells after 72 hrs by SRB assay. As to conditions: HT-29, 72 h. In outline: as §1

As for `O=C(O)C[C@@H]1CC[C@@H]([C@H]2CC[C@H](CCCCCCC3\C=C/C=C\C=C/C3)O2)OO1` (stereo not given in full) [STOLONOXIDE F], in assay [1], it took 5.44 µM to inhibit growth by half (GI50), the LC50 (usually the concentration that kills 50% of the test population) worked out at 6.67 µM and total growth inhibition (TGI) required 5.93 µM. Also, in assay [2], the GI50 (in general, the concentration giving 50% growth inhibition) came out at 4.7 µM; the TGI (commonly the concentration giving total growth inhibition) amounted to 5.44 µM; the CC50 is 6.18 µM. In assay [3], growth was halved (GI50) at 2.72 µM, the LC50 (concentration killing 50% of starting cells) worked out at 3.71 µM and total growth inhibition (TGI) required 3.21 µM.

In assay [1], `COc1cccc2c1C(=O)c1c(O)c3c(c(O)c1C2=O)C[C@@](O)(C(=O)CO)C[C@@H]3O[C@H]1C[C@H](N)[C@H](O)[C@H](C)O1` [DOXORUBICIN] came in with a GI50 of 0.062 µM and a TGI of 0.26 µM. For the same compound, in assay [2], the GI50 was determined as 0.038 µM, the TGI amounted to 0.31 µM and the CC50 was 2.41 µM. In assay [3], this compound gave a GI50 of 0.066 µM and a TGI of 0.4 µM.

Turning to `O=C(O)C[C@@H]1CC[C@@H]([C@@H]2CC[C@@H](CCCCCCC3\C=C/C=C\C=C/C3)O2)OO1` (stereo not given in full) [STOLONOXIDE E], in assay [1], the GI50 is 7.91 µM, the LC50 came out at 8.65 µM and the TGI came out at 8.16 µM. Moreover, in assay [2], it took 4.94 µM to inhibit growth by half (GI50), the TGI is 5.44 µM and the CC50 stood at 6.18 µM. In assay [3], this compound yielded a GI50 of 3.96 µM, an LC50 (concentration killing 50% of starting cells) of 6.67 µM and a TGI of 5.19 µM.
